# Test system: Trypanosoma brucei rhodesiense
# Assay: Antitrypanosomal activity against Trypanosoma brucei rhodesiense trypomastigotes after 72 hrs
# Format: functional, organism-based
# Details: not given
row,SMILES,IC50 [µg/mL]
1,C[C@@H]1CC[C@H]2[C@@H](C)C(=O)O[C@@H]3O[C@@]4(C)CC[C@@H]1[C@]32OO4 [ARTEMISININ],6
2,N=C(N)c1ccc(OCCCCCOc2ccc(C(=N)N)cc2)cc1 [PENTAMIDINE],0.4

# Test system: Trypanosoma brucei brucei
# Assay: Antitrypanosomal activity against Trypanosoma brucei brucei 221 after 48 hrs
# Format: functional, organism-based
# Details: Trypanosoma brucei, 221, 48 h
# Method in brief: (§1)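 T. brucei brucei strain 221 cultured in complete HMI-9 with 10% FBS, 10% Serum Plus and penicillin/streptomycin; seeded at 1×10^5 per mL and exposed to test samples delivered in 10% DMSO for 48 h at 37 °C, 5% CO2. Vehicle wells served as 0% inhibition and 1 mM thimerosal stock as 100%. Viability read as ATP bioluminescence after CellTiter-Glo lysis.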
row,SMILES,IC50 [µg/mL]
1,CC1=C(CC/C(C)=C/CC[C@]2(C)CC[C@H]([C@@H](C)C(=O)O)OO2)C(C)(C)CCC1,0.9
2,COC(=O)[C@H](C)[C@H](O)CC[C@](C)(O)CCCC(C)CCC(=O)C(C)(C)CCCC(C)=O (stereo partly specified),> 25
3,COC(=O)[C@H](C)[C@H]1CC[C@@](C)(CC/C=C(\C)CCC(=O)C(C)(C)CCCC(C)=O)OO1,5
4,CC(=O)CCCC(C)(C)C(=O)CC/C(C)=C/CC[C@]1(C)CC[C@H]([C@@H](C)C(=O)O)OO1 [(+)-MUQUBILONE B],2
5,C=C1CCC[C@@H]2[C@@](C)(CC[C@]3(C)CC[C@H]([C@@H](C)C(=O)O)OO3)[C@H](C)CC[C@@]12C,1
6,C=C1CCC[C@@H]2[C@@](C)(CC[C@]3(C)CC[C@H]([C@@H](C)C(=O)OC)OO3)[C@H](C)CC[C@@]12C,2
7,COC(=O)[C@H](C)[C@@H]1CC[C@@](C)(CC/C=C(\C)CCC(=O)C(C)(C)CCCC(C)=O)OO1,3
8,C=C1CCCC(C)(C)C1CC[C@]1(C)CC[C@@H]([C@@H](C)C(=O)OC)OO1 (stereo partly specified),2
9,C=C1CCC[C@@H]2[C@@H](CC[C@@]3(C)CC[C@H]([C@H](C)C(=O)O)OO3)[C@H](C)CC[C@@]12C [SIGMOSCEPTRELLIN B],0.2

# Test system: Trypanosoma brucei
# Assay: Antitrypanosomal activity against Trypanosoma brucei
# Format: functional, organism-based
# Details: not given
# Method in brief: as §1
row,SMILES,IC50 [µg/mL]
1,ClCCl [METHYLENE CHLORIDE],0.3
2,C=C1CCC[C@@H]2[C@@H](CC[C@@]3(C)CC[C@H]([C@H](C)C(=O)O)OO3)[C@H](C)CC[C@@]12C [SIGMOSCEPTRELLIN B],0.2

# Test system: Trypanosoma brucei rhodesiense
# Assay: Antitrypanosomal activity against Trypanosoma brucei rhodesiense STIB 900
# Format: functional, organism-based
# Details: not given
row,SMILES,IC50 [µg/mL]
1,CC(C)(N)CNC(=O)C[C@H]1CC[C@]2(CC1)OO[C@]1(O2)C2CC3CC(C2)CC1C3 [OZ277],0.6
2,C[C@@H]1CC[C@H]2[C@@H](C)C(=O)O[C@@H]3O[C@@]4(C)CC[C@@H]1[C@]32OO4 [ARTEMISININ],25
3,CC(C)(N)CNC(=O)CC1CC[C@]2(CC1)OC[C@]1(O2)C2CC3CC(C2)CC1C3 (stereo partly specified),0.9

# Reference: ChEMBL document CHEMBL1152329, “The marine sponge Diacarnus bismarckensis as a source of peroxiterpene inhibitors of Trypanosoma brucei, the causative agent of sleeping sickness” (J Nat Prod, 2009)
